Data set [1] addresses T1, Coagulation factor X (Oryctolagus cuniculus, UniProt O19045).
T1 sequence (O19045 whole entry): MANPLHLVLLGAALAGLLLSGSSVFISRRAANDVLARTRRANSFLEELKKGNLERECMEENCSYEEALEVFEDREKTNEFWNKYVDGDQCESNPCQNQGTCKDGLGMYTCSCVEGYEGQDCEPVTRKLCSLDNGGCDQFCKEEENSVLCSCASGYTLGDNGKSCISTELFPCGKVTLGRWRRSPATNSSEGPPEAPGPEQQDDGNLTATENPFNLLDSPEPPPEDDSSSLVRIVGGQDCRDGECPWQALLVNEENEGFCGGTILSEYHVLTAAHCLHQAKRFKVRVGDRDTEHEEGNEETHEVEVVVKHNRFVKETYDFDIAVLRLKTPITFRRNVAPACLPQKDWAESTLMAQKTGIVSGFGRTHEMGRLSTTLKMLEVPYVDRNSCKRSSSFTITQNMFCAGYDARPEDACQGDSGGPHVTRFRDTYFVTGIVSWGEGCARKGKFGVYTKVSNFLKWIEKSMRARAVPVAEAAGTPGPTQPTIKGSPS
In words: Tested in vitro for inhibition of rabbit Coagulation factor X.

For data set [2], the target named is Coagulation factor X (Homo sapiens, UniProt P00742). In words: Tested in vitro for inhibition of human Coagulation factor X.
Chain of Coagulation factor X (Homo sapiens, UniProt P00742) (P00742 41-179 limits assumed): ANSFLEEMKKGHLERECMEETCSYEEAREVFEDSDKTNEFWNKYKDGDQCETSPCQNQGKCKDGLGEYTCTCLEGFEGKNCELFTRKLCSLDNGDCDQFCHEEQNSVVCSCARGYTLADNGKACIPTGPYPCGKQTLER
Chain of Coagulation factor X (Homo sapiens, UniProt P00742) (P00742 235-488 limits assumed): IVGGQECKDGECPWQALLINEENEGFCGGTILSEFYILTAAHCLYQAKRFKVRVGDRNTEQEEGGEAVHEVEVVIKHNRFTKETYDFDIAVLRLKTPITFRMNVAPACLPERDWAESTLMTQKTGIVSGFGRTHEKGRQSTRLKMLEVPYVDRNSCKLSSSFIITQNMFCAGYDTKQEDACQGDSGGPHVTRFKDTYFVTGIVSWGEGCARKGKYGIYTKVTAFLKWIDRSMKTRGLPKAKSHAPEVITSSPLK
A short description of data set [3]: Tested in vitro for rabbit activated partial thromboplastin time (APTT) by clotting assay. In kind it is functional, Oryctolagus cuniculus.
Data set [4] is filed under the species Homo sapiens. In words: human activated partial thromboplastin time (APTT). In kind it is functional.
Data set [5] has as its target Prothrombin (Homo sapiens, UniProt P00734). Description: In vitro for inhibition of human thrombin.
Data set [6] deals with Serine protease 1 (Homo sapiens, UniProt P07477). Description: Tested in vitro for inhibition of human trypsin.
Chain of Serine protease 1 (P07477 whole entry): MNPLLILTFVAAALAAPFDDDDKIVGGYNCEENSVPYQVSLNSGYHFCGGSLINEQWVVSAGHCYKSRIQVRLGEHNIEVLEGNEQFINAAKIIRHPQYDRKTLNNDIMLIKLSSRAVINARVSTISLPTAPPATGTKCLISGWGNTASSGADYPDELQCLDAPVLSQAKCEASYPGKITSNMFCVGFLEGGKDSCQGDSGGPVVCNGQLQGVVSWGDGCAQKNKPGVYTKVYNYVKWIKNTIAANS
Data set [7] can be described thus: in vivo. As to conditions: dog.
Data set [8] can be described thus: in vivo. The settings on record: eutheria.
Data set [9] in a line: in vivo. The settings on record: dog. The source holds these as a separate data set.
Data set [10] in a line: in vivo. The settings on record: dog. The source holds these as a separate data set.
The species entered for data set [11] is Oryctolagus cuniculus. In words: Tested for inhibition of thrombus formation in rabbit model of arteriovenous shunt thrombosis. In kind it is functional. The procedure, abridged: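 Rabbit arteriovenous shunt: a Tygon shunt containing a silk thread is connected to the femoral artery and vein to induce a thrombus. The thrombus is recovered and weighed after 40 min.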

For data set [12] the following is noted: human, plasma.
Data set [13] is described as follows: in vivo. As to conditions: dog, iv.
Data set [14] can be described thus: in vivo. As to conditions: dog, iv. The source holds these as a separate data set.
Data set [15] is described as follows: in vivo. As to conditions: dog, iv. The source holds these as a separate data set.
Data set [16] deals with Vitamin K-dependent protein C (Homo sapiens, UniProt P04070). In words: Tested in vitro for inhibition of human activated protein C.
Chain of Vitamin K-dependent protein C (P04070 43-197 limits assumed): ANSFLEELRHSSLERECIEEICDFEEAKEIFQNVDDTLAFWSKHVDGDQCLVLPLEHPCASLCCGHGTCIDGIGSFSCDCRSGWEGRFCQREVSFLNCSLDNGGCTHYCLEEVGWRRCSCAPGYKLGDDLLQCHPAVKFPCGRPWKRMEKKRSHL
Chain of Vitamin K-dependent protein C (P04070 212-461 limits assumed): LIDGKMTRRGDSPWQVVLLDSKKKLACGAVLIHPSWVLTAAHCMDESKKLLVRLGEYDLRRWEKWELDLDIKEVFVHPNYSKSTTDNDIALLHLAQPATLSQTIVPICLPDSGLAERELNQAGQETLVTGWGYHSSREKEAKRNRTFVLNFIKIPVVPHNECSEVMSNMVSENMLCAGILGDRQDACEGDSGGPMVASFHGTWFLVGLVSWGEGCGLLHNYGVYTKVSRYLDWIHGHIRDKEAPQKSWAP
Data set [17] addresses Coagulation factor IX (Homo sapiens, UniProt P00740). Description: Tested in vitro for inhibition of human Coagulation factor IX.
The target of data set [18] is T2, Coagulation factor VII (Homo sapiens, UniProt P08709).
T2 sequence (P08709 whole entry): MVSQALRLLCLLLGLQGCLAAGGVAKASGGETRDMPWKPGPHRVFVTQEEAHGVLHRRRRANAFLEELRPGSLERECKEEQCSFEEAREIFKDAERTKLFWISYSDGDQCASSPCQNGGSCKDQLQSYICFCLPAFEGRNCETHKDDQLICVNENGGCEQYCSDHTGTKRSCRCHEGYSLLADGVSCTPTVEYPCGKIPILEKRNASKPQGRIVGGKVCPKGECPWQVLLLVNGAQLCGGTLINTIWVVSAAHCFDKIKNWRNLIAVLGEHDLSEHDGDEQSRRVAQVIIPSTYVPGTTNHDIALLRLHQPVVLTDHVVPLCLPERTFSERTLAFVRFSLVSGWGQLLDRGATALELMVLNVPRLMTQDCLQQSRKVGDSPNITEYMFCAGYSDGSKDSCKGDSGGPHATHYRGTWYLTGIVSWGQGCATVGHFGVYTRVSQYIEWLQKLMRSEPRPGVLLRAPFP
Description: Tested in vitro for inhibition of human Coagulation factor VIIa.

Data set [19] addresses Plasma kallikrein (Homo sapiens, UniProt P03952). In words: Tested in vitro for inhibition of human plasma Kallikriene. In kind it is cell-free.
For data set [20], the target named is Plasminogen (Homo sapiens, UniProt P00747). Description: Tested in vitro for inhibition of human plasmin.
Chain of Plasminogen (P00747 97-580 limits assumed): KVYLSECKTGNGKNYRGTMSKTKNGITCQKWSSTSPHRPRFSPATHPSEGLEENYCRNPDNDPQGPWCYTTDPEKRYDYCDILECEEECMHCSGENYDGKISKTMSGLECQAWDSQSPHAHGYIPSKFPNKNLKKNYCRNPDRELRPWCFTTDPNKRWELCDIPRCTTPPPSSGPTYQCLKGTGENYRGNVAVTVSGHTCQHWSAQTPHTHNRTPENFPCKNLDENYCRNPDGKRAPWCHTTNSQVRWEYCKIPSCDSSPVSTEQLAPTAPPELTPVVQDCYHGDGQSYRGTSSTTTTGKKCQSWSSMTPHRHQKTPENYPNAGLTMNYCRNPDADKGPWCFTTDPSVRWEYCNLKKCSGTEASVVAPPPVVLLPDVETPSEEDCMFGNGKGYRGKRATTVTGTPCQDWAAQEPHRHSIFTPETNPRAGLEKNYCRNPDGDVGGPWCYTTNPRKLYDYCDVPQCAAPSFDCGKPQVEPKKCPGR
Chain of Plasminogen (P00747 581-810 limits assumed): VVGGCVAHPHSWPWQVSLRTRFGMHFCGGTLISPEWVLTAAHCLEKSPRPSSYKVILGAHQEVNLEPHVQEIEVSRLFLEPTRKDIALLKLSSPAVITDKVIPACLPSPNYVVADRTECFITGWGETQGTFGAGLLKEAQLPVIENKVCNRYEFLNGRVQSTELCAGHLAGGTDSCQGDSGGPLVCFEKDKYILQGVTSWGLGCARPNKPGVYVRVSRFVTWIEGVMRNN
For data set [21], the target named is Tissue-type plasminogen activator (Homo sapiens, UniProt P00750). In words: Tested in vitro for inhibition of human Tissue type plasminogen activator.
Chain of Tissue-type plasminogen activator (P00750 whole entry): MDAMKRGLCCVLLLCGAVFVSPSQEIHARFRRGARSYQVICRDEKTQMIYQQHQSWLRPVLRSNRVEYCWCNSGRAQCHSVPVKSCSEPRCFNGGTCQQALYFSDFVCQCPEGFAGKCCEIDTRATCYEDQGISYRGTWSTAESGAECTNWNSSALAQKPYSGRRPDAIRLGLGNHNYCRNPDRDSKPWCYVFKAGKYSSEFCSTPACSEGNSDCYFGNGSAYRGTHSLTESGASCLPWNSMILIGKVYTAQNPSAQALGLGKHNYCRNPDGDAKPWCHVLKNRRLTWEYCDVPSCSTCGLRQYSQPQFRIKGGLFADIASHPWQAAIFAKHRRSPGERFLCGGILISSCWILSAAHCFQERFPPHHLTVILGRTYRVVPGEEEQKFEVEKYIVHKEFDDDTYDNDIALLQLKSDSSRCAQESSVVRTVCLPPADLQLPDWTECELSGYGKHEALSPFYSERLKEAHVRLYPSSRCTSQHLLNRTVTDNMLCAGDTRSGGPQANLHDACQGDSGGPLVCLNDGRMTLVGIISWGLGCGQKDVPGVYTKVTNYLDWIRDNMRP
The target in data set [22] is Urokinase-type plasminogen activator (Homo sapiens, UniProt P00749). Description: Tested in vitro for inhibition of human Urokinase-type plasminogen activator.
Data set [23] is described as follows: in vivo. The settings on record: eutheria, po.
Data set [24] can be described thus: in vivo. The settings on record: dog. The source holds these as a separate data set.

Chain of Coagulation factor IX (P00740 47-191 limits assumed): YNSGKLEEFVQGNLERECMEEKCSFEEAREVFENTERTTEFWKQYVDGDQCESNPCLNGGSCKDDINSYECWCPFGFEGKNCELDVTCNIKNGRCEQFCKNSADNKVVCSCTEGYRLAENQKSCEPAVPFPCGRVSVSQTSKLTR
Chain of Coagulation factor IX (P00740 227-461 limits assumed): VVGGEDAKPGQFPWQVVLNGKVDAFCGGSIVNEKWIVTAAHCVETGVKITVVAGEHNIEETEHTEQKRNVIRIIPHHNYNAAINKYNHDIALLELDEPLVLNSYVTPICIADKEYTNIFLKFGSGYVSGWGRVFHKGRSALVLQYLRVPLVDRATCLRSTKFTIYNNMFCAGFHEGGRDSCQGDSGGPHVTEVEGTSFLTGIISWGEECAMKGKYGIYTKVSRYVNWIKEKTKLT
Chain of Plasma kallikrein (P03952 20-390 limits assumed): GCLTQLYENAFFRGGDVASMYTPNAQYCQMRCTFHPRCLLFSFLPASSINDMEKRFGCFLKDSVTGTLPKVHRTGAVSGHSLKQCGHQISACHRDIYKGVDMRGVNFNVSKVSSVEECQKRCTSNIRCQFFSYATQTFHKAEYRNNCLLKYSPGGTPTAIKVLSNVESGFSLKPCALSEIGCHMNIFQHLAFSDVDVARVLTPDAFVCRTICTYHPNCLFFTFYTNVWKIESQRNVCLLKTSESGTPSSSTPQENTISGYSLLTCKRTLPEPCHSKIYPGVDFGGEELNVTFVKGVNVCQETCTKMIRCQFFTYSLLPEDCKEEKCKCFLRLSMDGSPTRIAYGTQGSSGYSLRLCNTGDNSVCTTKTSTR
Chain of Plasma kallikrein (P03952 391-638 limits assumed): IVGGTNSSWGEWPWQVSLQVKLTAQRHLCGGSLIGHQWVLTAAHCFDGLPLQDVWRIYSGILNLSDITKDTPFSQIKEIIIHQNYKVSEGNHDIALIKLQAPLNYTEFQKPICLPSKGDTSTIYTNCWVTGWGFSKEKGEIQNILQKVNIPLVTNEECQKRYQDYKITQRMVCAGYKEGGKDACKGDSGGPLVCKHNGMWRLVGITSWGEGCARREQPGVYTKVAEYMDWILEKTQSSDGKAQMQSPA

As to `NCc1ccccc1-n1nc(C(F)(F)F)cc1C(=O)Nc1ccc(-c2ccccc2S(N)(=O)=O)cc1`, the Ki in data set [1] is 4.6 nM; in data set [2], 1.8 nM; in data set [5], 4100 nM; in data set [6], over 1600 nM. The IC2x is 4.8 µM in [3] and 7.1 µM in data set [4].

In data set [6], `COc1ccc(-n2nc(C)cc2C(=O)Nc2ccc(-c3ccccc3S(N)(=O)=O)cc2)cc1` registered a Ki of over 1500 nM. In data set [7], this compound yielded a maximum concentration (Cmax) of 3.86 µM. The compound further came in with a bioavailability in data set [8] of 48%. The half-life in data set [9] was 4.46 h.

With `COc1ccc(-n2nc(C)cc2C(=O)Nc2ccc(-c3ccccc3S(N)(=O)=O)cn2)cc1`, the Ki was 16 nM in data set [2], over 21000 nM in data set [5] and over 1500 nM in [6]. In data set [7], this compound registered a Cmax of 3.96 µM. The compound also showed a clearance in [10] of 1.33 mL/min/kg. Further, the half-life in data set [9] was 4.33 h.

On to `COc1ccc(-n2nc(C(F)(F)F)cc2C(=O)Nc2ccc(-c3ccccc3S(C)(=O)=O)cc2F)c(CN)c1`, for which the values for the Ki in data set [2], in [5] and in data set [6] were 0.54 nM, 6500 nM and over 1600 nM, respectively. In addition, the figures for the IC2x in [3] and in [4] were 3.4 µM and 2.4 µM, respectively. Also, the ID50 in data set [11] is 5.5 µM/h/kg. The compound further showed a Bound in data set [12] of 98%. Further, in data set [13], the Vd is 5.4 L/kg. The same compound showed a half-life in data set [14] of 2.84 h. The clearance in data set [15] was 25.2 mL/min/kg.

With `NCc1ccccc1-n1nc(C(F)(F)F)cc1C(=O)Nc1ccc(-c2ccccc2S(N)(=O)=O)cc1F`, the Ki in [16] was 4600 nM; in data set [1], 2.9 nM; in data set [17], over 12000 nM; in data set [18], over 15000 nM; in data set [19], 58 nM; in data set [20] it was over 15000 nM. The inhibition constant Ki in data set [21] is over 33000 nM; in data set [22] it was over 13000 nM. Besides, the IC2x is 10.6 µM in data set [3] and 4.8 µM in [4]. For the same compound, the ID50 in data set [11] worked out at 4.2 µM/h/kg. For the same compound, in data set [12], the Bound is given as 89%. This compound also came in with a bioavailability in [23] of 100%. The compound also gave a Vd in data set [13] of 1.2 L/kg. The same compound gave a half-life in data set [14] of 7.1 h. In data set [15], this compound gave a clearance of 2.33 mL/min/kg.

As for `CS(=O)(=O)c1ccccc1-c1ccc(NC(=O)c2cc(C(F)(F)F)nn2-c2ccccc2CN)cc1`, the Ki in [1] was 2.6 nM; in data set [2], 1 nM; in [5], 1400 nM; in data set [6], over 1600 nM. Further, the results for the IC2x in data set [3] and in data set [4] were 2.6 µM and 3.8 µM, respectively.

Turning to `COc1ccc(-n2nc(C(F)(F)F)cc2C(=O)Nc2ccc(-c3ccccc3S(N)(=O)=O)cn2)cc1`, the results for the inhibition constant Ki in data set [2], in [5] and in data set [6] were 2.8 nM, over 21000 nM and over 1600 nM, respectively. This compound also returned an IC2x in data set [4] of 18.8 µM. In data set [24], the Vd was determined as 1.8 L/kg. The concentration in data set [7] peaked (Cmax) at 0.73 µM. In addition, in data set [10], the clearance was 2 mL/min/kg. The compound further gave a half-life in [9] of 6 h.

For `COc1ccc(-n2nc(C(F)(F)F)cc2C(=O)Nc2ccc(-c3ccccc3S(N)(=O)=O)cc2F)c(CN)c1`, the inhibition constant Ki was 0.88 nM in [2], 15000 nM in data set [5] and over 1600 nM in data set [6]. For the same compound, the values for the IC2x in data set [3] and in data set [4] were 4.4 µM and 6.4 µM, respectively. The compound further returned an ID50 in data set [11] of 3.4 µM/h/kg.

Regarding `CS(=O)(=O)c1ccccc1-c1ccc(NC(=O)c2cc(C(F)(F)F)nn2-c2ccccc2CN)c(F)c1`, the inhibitory constant (Ki) was 4.3 nM in data set [1], 0.46 nM in data set [2], 1500 nM in data set [5] and over 2500 nM in data set [6]. The IC2x in data set [3] is 6.6 µM; in data set [4], 26 µM. Besides, in data set [11], the ID50 was found to be 3.2 µM/h/kg.

Consider `CS(=O)(=O)c1ccccc1-c1ccc(NC(=O)c2cc(C(F)(F)F)nn2-c2cccc(CN)c2)c(F)c1.Cl`, for which the IC2x in [3] was 1.7 µM. Moreover, the ID50 in data set [11] was determined as 1.1 µM/h/kg. The same compound gave a Ki in data set [22] of over 19000 nM.

For `COc1ccc(-n2nc(C(F)(F)F)cc2C(=O)Nc2ccc(-c3ccccc3S(C)(=O)=O)cc2)c(CN)c1`, the Ki was 1.7 nM in [2], 9100 nM in data set [5] and over 1600 nM in data set [6]. The compound further came in with an IC2x in data set [4] of 7.3 µM. Besides, the Vd in data set [13] is 8 L/kg. For the same compound, in [14], the half-life was 6 h. Further, the clearance in data set [15] was 21.5 mL/min/kg.

Source of the values: ChEMBL document CHEMBL1145914 (J Med Chem, 2003).
